# Source: ChEMBL document CHEMBL1146632, “Styrylheterocycles: a novel class of inhibitors on lipopolysaccharide-Induced nitric oxide production” (Bioorg Med Chem Lett, 2003)
# Test system: RAW264.7
# Test: Inhibitory activity against nitric oxide production in lipopolysaccharide-activated mouse macrophage RAW264.7 cells
# Format: functional, cell-based
# In short: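 RAW264.7 cells in phenol-red-free DMEM with 10% FBS were plated at 8×10⁵ cells/mL and grown 24 h. The medium was then renewed, and cells were exposed to LPS with or without test sample for 20 h. Nitrite in the medium, taken as the NO indicator, was measured in triplicate with Griess reagent (0.1% naphthylethylenediamine, 1% sulfanilamide, 5% H₃PO₄). Inhibition was calculated as % of the vehicle-treated control, and IC₅₀ was taken from dose-response curves.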
row,SMILES,IC50 [µM]
1,Oc1ccc(/C=C/c2cc(O)cc(O)c2)cc1 [RESVERATROL],15.9
2,COc1ccc(/C=C/c2cccs2)cc1,> 50
3,COc1cc(/C=C/c2cccs2)cc(OC)c1,> 50
4,COc1cc(/C=C\c2ccsc2)cc(OC)c1OC,5.6
5,COc1ccc(/C=C\c2cccs2)cc1,> 50
6,COc1cc(/C=C\c2cccs2)cc(OC)c1,> 50
7,COc1cc(/C=C/c2ccoc2)cc(OC)c1OC,9.5
8,COc1cc(/C=C\c2ccoc2)cc(OC)c1OC,6.6
9,COc1cc(/C=C/c2cccs2)cc(OC)c1OC,5.3
10,COc1cc(/C=C/c2ccco2)cc(OC)c1OC,5.9

# Test system: RAW264.7
# Test: Inhibitory activity of the compound against nitric oxide production in lipopolysaccharide-activated mouse macrophage RAW264.7 cells
row,SMILES,IC50 [µM]
1,COc1cc(/C=C/c2ccsc2)cc(OC)c1OC,7.8
